{"source": "ChEMBL document CHEMBL3425419", "about": "“Developing new chemical tools for DNA methyltransferase 1 (DNMT 1): a small-molecule activity-based probe and novel tetrazole-containing inhibitors” (Bioorg Med Chem, 2015)", "key": {"[1]": {"biological_target": "DNA (cytosine-5)-methyltransferase 1 (Homo sapiens) (UniProt P26358)", "sequence (P26358 whole entry)": "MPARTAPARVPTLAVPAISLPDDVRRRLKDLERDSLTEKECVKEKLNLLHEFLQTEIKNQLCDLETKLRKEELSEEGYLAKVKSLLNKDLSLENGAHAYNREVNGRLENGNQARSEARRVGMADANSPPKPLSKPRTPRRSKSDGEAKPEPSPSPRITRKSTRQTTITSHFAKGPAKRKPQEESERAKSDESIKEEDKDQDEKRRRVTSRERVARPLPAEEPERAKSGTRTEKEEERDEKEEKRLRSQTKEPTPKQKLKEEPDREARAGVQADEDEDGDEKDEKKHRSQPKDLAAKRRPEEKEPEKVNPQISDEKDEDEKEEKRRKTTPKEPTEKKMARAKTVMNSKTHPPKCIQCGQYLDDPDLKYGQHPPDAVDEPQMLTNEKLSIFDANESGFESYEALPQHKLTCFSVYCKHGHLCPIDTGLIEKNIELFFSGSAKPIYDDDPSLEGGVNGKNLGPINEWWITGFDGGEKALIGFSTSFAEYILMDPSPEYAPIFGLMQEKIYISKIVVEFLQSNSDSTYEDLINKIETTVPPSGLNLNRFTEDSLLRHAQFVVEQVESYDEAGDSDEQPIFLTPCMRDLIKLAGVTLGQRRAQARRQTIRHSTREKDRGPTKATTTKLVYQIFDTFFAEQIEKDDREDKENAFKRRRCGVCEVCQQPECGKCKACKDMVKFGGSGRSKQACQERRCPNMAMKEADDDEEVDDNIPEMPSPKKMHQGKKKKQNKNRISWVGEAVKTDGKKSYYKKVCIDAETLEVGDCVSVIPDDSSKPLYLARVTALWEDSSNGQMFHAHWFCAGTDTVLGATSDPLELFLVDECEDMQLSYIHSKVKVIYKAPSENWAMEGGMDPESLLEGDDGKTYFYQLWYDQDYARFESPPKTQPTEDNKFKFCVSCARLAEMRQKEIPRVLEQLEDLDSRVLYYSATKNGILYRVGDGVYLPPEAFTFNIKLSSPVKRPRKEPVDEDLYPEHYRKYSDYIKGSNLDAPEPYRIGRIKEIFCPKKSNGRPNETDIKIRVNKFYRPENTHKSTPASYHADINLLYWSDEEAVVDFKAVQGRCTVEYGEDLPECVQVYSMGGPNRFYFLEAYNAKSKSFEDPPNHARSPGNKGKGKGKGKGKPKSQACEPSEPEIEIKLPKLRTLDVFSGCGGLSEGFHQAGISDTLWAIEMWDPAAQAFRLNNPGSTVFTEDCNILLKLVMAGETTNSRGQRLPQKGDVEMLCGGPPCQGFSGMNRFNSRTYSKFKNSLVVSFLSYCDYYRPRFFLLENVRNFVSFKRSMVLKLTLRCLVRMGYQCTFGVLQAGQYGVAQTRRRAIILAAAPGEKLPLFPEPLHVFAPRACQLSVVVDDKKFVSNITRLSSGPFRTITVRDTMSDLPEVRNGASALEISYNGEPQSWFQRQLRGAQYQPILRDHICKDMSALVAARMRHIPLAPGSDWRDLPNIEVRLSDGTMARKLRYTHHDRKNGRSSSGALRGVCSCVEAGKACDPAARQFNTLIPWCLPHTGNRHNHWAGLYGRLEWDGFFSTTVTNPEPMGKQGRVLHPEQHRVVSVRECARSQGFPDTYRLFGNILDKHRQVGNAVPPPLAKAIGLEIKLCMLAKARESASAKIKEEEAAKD", "assay": "Inhibition of recombinant DNMT1 (unknown origin) after 90 mins by fluorescence assay"}, "MCF7 [2]": {"tested_on": "MCF7", "assay": "Cytotoxicity against human MCF7 cells after 72 hrs by XTT assay", "assay_type": "functional", "conditions": "for GI50: MCF7, 72 h", "procedure,_shortened": "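MCF-7 breast cancer cells exposed to a range of compound concentrations, and growth read by XTT anti-proliferation assay. GI50 is defined as the concentration giving 50% growth inhibition, taken from dose–response plots.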"}, "[3]": {"biological_target": "DNA (cytosine-5)-methyltransferase 1 (Homo sapiens) (UniProt P26358)", "assay": "Competitive inhibition of DNMT1 in (S)-Methyl 2-(2,5-dioxo-2,5-dihydro-1H-pyrrol-1-yl)-3-(5-(prop-2-yn-1-yloxy)-1H-indol-3-yl)propanoate labeled human MCF7 cells at 50 to 500 uM preincubated for 1 hr followed by cell labeling for 1 hr and clicked with TER-biotin-N3 for 2 hrs and pull down by Western blot analysis", "assay_type": "cell-based", "procedure,_shortened": "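Mammalian cells pretreated with competitor at 50, 100 or 500 µM. Their lysates were then labelled with 10 µM alkyne probe for 1 h at room temperature and clicked for 2 h with TER-Biotin-N3. DNMT1 (~183 kDa) was detected by pull-down and western blot, with DMSO as the negative control.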"}, "MCF7 [4]": {"tested_on": "MCF7", "assay": "Induction of apoptosis in human MCF7 cells assessed as dead cells at 10 uM after 6 hrs by FITC-Annexin V/propidium iodide staining-based FACS analysis relative to control", "assay_type": "functional", "procedure,_shortened": "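Live MCF-7 cells treated with compound at 10 µM, then stained with FITC-Annexin V (apoptotic cells) and propidium iodide (dead cells). Signals quantified by flow cytometry and read from histograms.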"}, "[5]": {"biological_target": "DNA (cytosine-5)-methyltransferase 1 (Homo sapiens) (UniProt P26358)", "assay": "Competitive inhibition of DNMT1 in (S)-Methyl 2-(2,5-dioxo-2,5-dihydro-1H-pyrrol-1-yl)-3-(5-(prop-2-yn-1-yloxy)-1H-indol-3-yl)propanoate labeled human MCF7 cells at 100 uM preincubated for 1 hr followed by cell labeling for 30 mins and clicked with TER-PEG-N3 measured after 2 hrs by Hoechst 33342 staining-based immunofluorescence assay", "procedure,_shortened": "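Live MCF-7 cells pretreated with competitor at 100 µM for 1 h, then given 5 µM alkyne probe for 30 min in the incubator. Cells were fixed (3.7% formaldehyde), permeabilised (0.1% Triton X-100), clicked with TER-PEG-N3, immunostained with anti-DNMT1 and Hoechst-stained. Imaging was by fluorescence microscopy in four channels (bright-field, probe, IF, nuclear).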"}, "MCF7 [6]": {"tested_on": "MCF7", "assay": "Induction of apoptosis in human MCF7 cells assessed as apoptotic cells at 10 uM after 6 hrs by FITC-Annexin V/propidium iodide staining-based FACS analysis relative to control", "assay_type": "functional", "procedure,_shortened": "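Live MCF-7 cells treated with inhibitors at 10 µM, then stained with FITC Annexin V (apoptosis) and propidium iodide (cell death). Signals were quantified by flow cytometry against DMSO-treated cells.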"}, "[7]": {"biological_target": "DNA (cytosine-5)-methyltransferase 1 (Homo sapiens) (UniProt P26358)", "assay": "Binding affinity to DNMT1 in human MCF7 cells at 10 uM preincubated for 1 hr post RG108, 1149 and (S)-Methyl 2-(2,5-dioxo-2,5-dihydro-1H-pyrrol-1-yl)-3-(4-(5-phenyl-2H-tetrazol-2-yl)phenyl)propanoate treatment followed by clicked with TER-Biotin-N3 for 2 hrs and pull down by Western blot analysis", "assay_type": "cell-based", "procedure,_shortened": "(§1)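 Freshly prepared MCF-7 lysate (100 µg) labelled with 10 µM alkyne probe for 1 h at room temperature, then CuAAC click for 2 h. TER-PEG-N3 was used for in-gel fluorescence scanning, and TER-Biotin-N3 for pull-down followed by western blot against DNMT1. DMSO-treated cells served as the negative control.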"}, "[8]": {"assay": "Drug uptake in nucleus of human MCF7 cells at 5 uM preincubated for 30 hrs post RG108, 1149 and (S)-Methyl 2-(2,5-dioxo-2,5-dihydro-1H-pyrrol-1-yl)-3-(4-(5-phenyl-2H-tetrazol-2-yl)phenyl)propanoate treatment followed by clicked with TER-PEG-N3 measured after 2 hrs by Hoechst 33342 staining-based immunofluorescence assay", "assay_type": "ADME, cell-based", "conditions": "mcf7, 2 h, in the assay text read “30 min” for “30 hrs”", "procedure,_shortened": "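MCF-7 cells incubated with 5 µM alkyne probe for 30 min in the incubator, fixed with 3.7% formaldehyde, permeabilised with 0.1% Triton X-100 and clicked with TER-PEG-N3. Anti-DNMT1 immunofluorescence and Hoechst nuclear staining followed. Localisation was read by fluorescence microscopy, with DMSO-only cells as control.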"}, "[9]": {"biological_target": "DNA (cytosine-5)-methyltransferase 1 (Homo sapiens) (UniProt P26358)", "assay": "Binding affinity to DNMT1 in human MCF7 cells at 10 uM preincubated for 1 hr post RG108, 1149 and (S)-Methyl 2-(2,5-dioxo-2,5-dihydro-1H-pyrrol-1-yl)-3-(4-(5-phenyl-2H-tetrazol-2-yl)phenyl)propanoate treatment followed by CuAAC click chemistry application measured after 2 hrs by gel fluorescence scanning assay", "assay_type": "cell-based", "procedure,_shortened": "as §1"}}, "note": "The source made the active and inactive calls.", "data": [{"smiles": "COC(=O)[C@H](Cc1ccc(-n2nnc(-c3ccc(OC(F)F)cc3)n2)cc1)N1C(=O)C=CC1=O", "values": [{"measurement": "inhibition", "setting": "[1]", "value": "Active"}, {"measurement": "growth inhibition (GI)", "setting": "MCF7 [2]", "value": "Dose-dependent effect"}, {"measurement": "GI50", "setting": "MCF7 [2]", "value": 0.73, "unit": "µM"}]}, {"smiles": "COC(=O)[C@H](Cc1ccc(-n2nnc(-c3ccccc3)n2)cc1)N1C(=O)C=CC1=O", "values": [{"measurement": "inhibition", "setting": "[3]", "value": "Active"}, {"measurement": "Activity", "setting": "MCF7 [4]", "value": "Active"}, {"measurement": "inhibition", "setting": "[1]", "value": "Active"}, {"measurement": "inhibition", "setting": "[5]", "value": "Active"}, {"measurement": "Activity", "setting": "MCF7 [6]", "value": "Active"}, {"measurement": "growth inhibition (GI)", "setting": "MCF7 [2]", "value": "Dose-dependent effect"}, {"measurement": "GI50", "setting": "MCF7 [2]", "value": 0.3, "unit": "µM"}]}, {"smiles": "COC(=O)[C@H](Cc1ccc(-n2nnc(-c3ccc(C(F)(F)F)cc3)n2)cc1)N1C(=O)C=CC1=O", "values": [{"measurement": "inhibition", "setting": "[1]", "value": "Active"}, {"measurement": "growth inhibition (GI)", "setting": "MCF7 [2]", "value": "Dose-dependent effect"}, {"measurement": "GI50", "setting": "MCF7 [2]", "value": 1.77, "unit": "µM"}]}, {"smiles": "C#CCOc1ccc2[nH]cc(C[C@@H](C(=O)OC)N3C(=O)C=CC3=O)c2c1", "values": [{"measurement": "Activity", "setting": "[7]", "value": "Active"}, {"measurement": "Drug uptake", "setting": "[8]", "value": "Active"}, {"measurement": "Activity", "setting": "MCF7 [6]", "value": 61, "unit": "%"}, {"measurement": "growth inhibition (GI)", "setting": "MCF7 [2]", "value": "Dose-dependent effect"}, {"measurement": "GI50", "setting": "MCF7 [2]", "value": 0.29, "unit": "µM"}, {"measurement": "Activity", "setting": "[9]", "value": "inactive"}]}, {"smiles": "COC(=O)[C@H](Cc1ccc(-n2nnc(-c3ccc(OC)cc3)n2)cc1)N1C(=O)C=CC1=O", "values": [{"measurement": "inhibition", "setting": "[1]", "value": "Active"}, {"measurement": "growth inhibition (GI)", "setting": "MCF7 [2]", "value": "Dose-dependent effect"}, {"measurement": "GI50", "setting": "MCF7 [2]", "value": 0.87, "unit": "µM"}]}, {"smiles": "COC(=O)[C@H](Cc1ccc(-n2nnc(-c3ccc(N(C)C)cc3)n2)cc1)N1C(=O)C=CC1=O", "values": [{"measurement": "inhibition", "setting": "[1]", "value": "Active"}, {"measurement": "growth inhibition (GI)", "setting": "MCF7 [2]", "value": "Dose-dependent effect"}, {"measurement": "GI50", "setting": "MCF7 [2]", "value": 1.08, "unit": "µM"}]}, {"smiles": "COC(=O)[C@H](Cc1ccc(-n2nnc(-c3cc(C)cc(C)c3)n2)cc1)N1C(=O)C=CC1=O", "values": [{"measurement": "inhibition", "setting": "[1]", "value": "Active"}, {"measurement": "growth inhibition (GI)", "setting": "MCF7 [2]", "value": "Dose-dependent effect"}, {"measurement": "GI50", "setting": "MCF7 [2]", "value": 0.78, "unit": "µM"}]}, {"smiles": "COC(=O)[C@H](Cc1ccc(-n2nnc(-c3ccncc3)n2)cc1)N1C(=O)C=CC1=O", "values": [{"measurement": "inhibition", "setting": "[1]", "value": "Active"}, {"measurement": "growth inhibition (GI)", "setting": "MCF7 [2]", "value": "Dose-dependent effect"}, {"measurement": "GI50", "setting": "MCF7 [2]", "value": 1.86, "unit": "µM"}]}, {"smiles": "O=C(O)[C@H](Cc1c[nH]c2ccccc12)N1C(=O)c2ccccc2C1=O", "values": [{"measurement": "inhibition", "setting": "[3]", "value": "Active"}, {"measurement": "Activity", "setting": "MCF7 [4]", "value": "Active"}, {"measurement": "inhibition", "setting": "[1]", "value": "Active"}, {"measurement": "inhibition", "setting": "[5]", "value": "Active"}, {"measurement": "Activity", "setting": "MCF7 [6]", "value": "Active"}, {"measurement": "GI50", "setting": "MCF7 [2]", "value": 128, "unit": "µM"}]}, {"smiles": "O=C(O)[C@H](Cc1c[nH]c2ccccc12)N1C(=O)C=CC1=O", "values": [{"measurement": "inhibition", "setting": "[3]", "value": "Active"}, {"measurement": "inhibition", "setting": "[1]", "value": "Active"}, {"measurement": "inhibition", "setting": "[5]", "value": "Active"}, {"measurement": "GI50", "setting": "MCF7 [2]", "value": 7.31, "unit": "µM"}]}, {"smiles": "COC(=O)[C@H](Cc1ccc(-n2nnc(-c3cc(F)cc(F)c3)n2)cc1)N1C(=O)C=CC1=O", "values": [{"measurement": "inhibition", "setting": "[1]", "value": "Active"}, {"measurement": "growth inhibition (GI)", "setting": "MCF7 [2]", "value": "Dose-dependent effect"}, {"measurement": "GI50", "setting": "MCF7 [2]", "value": 1.1, "unit": "µM"}]}, {"smiles": "COC(=O)[C@H](Cc1ccc(-n2nnc(-c3ccc(C(C)C)cc3)n2)cc1)N1C(=O)C=CC1=O", "values": [{"measurement": "inhibition", "setting": "[1]", "value": "Active"}, {"measurement": "growth inhibition (GI)", "setting": "MCF7 [2]", "value": "Dose-dependent effect"}, {"measurement": "GI50", "setting": "MCF7 [2]", "value": 0.38, "unit": "µM"}]}, {"smiles": "COC(=O)[C@H](Cc1ccc(-n2nnc(-c3ccc(F)cc3)n2)cc1)N1C(=O)C=CC1=O", "values": [{"measurement": "inhibition", "setting": "[1]", "value": "Active"}, {"measurement": "growth inhibition (GI)", "setting": "MCF7 [2]", "value": "Dose-dependent effect"}, {"measurement": "GI50", "setting": "MCF7 [2]", "value": 1.16, "unit": "µM"}]}, {"smiles": "CCCCCCOc1ccc(-c2nnn(-c3ccc(C[C@@H](C(=O)OC)N4C(=O)C=CC4=O)cc3)n2)cc1", "values": [{"measurement": "inhibition", "setting": "[1]", "value": "Active"}, {"measurement": "growth inhibition (GI)", "setting": "MCF7 [2]", "value": "Dose-dependent effect"}, {"measurement": "GI50", "setting": "MCF7 [2]", "value": 6.15, "unit": "µM"}]}, {"smiles": "COC(=O)[C@H](Cc1ccc(-n2nnc(-c3cccc4ccccc34)n2)cc1)N1C(=O)C=CC1=O", "values": [{"measurement": "inhibition", "setting": "[1]", "value": "Active"}, {"measurement": "growth inhibition (GI)", "setting": "MCF7 [2]", "value": "Dose-dependent effect"}, {"measurement": "GI50", "setting": "MCF7 [2]", "value": 0.48, "unit": "µM"}]}]}
